Laboratory results reported in ChEMBL document CHEMBL1817556, “Substituted lactam and cyclic azahemiacetals modulate Pseudomonas aeruginosa quorum sensing” (Bioorg Med Chem, 2011).
One block for each molecule: values may come before it.

Assays:
[1] = target: T1, Acyl-homoserine-lactone synthase (Pseudomonas aeruginosa (strain ATCC 15692 / PAO1 / 1C / PRS 101 / LMG12228)) (UniProt P33883); test: Modulation of Pseudomonas aeruginosa lacZ-fused lasI expressed in Escherichia coli DH5alpha co-expressing pBAD-lasR assessed as 3-oxo-C12-AHL-induced effect at 0.20 mM after 3 hrs by beta-galactosidase assay relative to control
T1 sequence (whole entry): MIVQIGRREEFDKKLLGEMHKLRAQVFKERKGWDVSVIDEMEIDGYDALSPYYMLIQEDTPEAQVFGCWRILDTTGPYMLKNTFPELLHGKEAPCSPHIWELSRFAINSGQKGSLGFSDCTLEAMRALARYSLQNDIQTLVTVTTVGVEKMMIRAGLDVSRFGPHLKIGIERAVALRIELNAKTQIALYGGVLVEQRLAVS
Outline: (§1)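 E. coli DH5α carrying pSC11 (PlasI-lacZ translational fusion) and pJN105L (PBAD-lasR) was grown overnight in LB with ampicillin (100 μg/ml) and gentamicin (15 μg/ml), then diluted to OD600 0.150. Arabinose (0.2% w/v), 3-oxo-C12-AHL (2 μM) and test compound or DMSO were added. Cultures were shaken 3 h at 37 °C. β-Galactosidase activity was read in Miller units and expressed as % of the solvent sample. Triplicates per biological replicate, repeated at least twice; paired two-tailed t-test.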

[2] = target: T1, Acyl-homoserine-lactone synthase (Pseudomonas aeruginosa (strain ATCC 15692 / PAO1 / 1C / PRS 101 / LMG12228)); test: Modulation of Pseudomonas aeruginosa lacZ-fused lasI expressed in Escherichia coli DH5alpha co-expressing pBAD-lasR assessed as 3-oxo-C12-AHL-induced effect at 0.40 mM after 3 hrs by beta-galactosidase assay relative to control; outline: as §1
[3] = target: 3-(3-hydroxydecanoyloxy)decanoate synthase (Pseudomonas aeruginosa (strain ATCC 15692 / PAO1 / 1C / PRS 101 / LMG12228)) (UniProt Q51559); test: Modulation of Pseudomonas aeruginosa lacZ-fused rhlA expressed in Escherichia coli DH5alpha co-expressing Ptac-rhlR assessed as C4-AHL-induced effect at 0.80 mM after 4 hrs by beta-galactosidase assay relative to control
Outline: (§2)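 E. coli DH5α carrying pECP61.5 (Ptac-rhlR, PrhlA-lacZ), grown overnight in LB with ampicillin 100 μg/ml and diluted to OD600 0.150. At OD600 1.0, 1 mM IPTG, 2 μM C4-HSL and compound or DMSO were added. Cultures were shaken 4 h at 37 °C, then β-galactosidase was read in Miller units. Activity is % of solvent sample, from triplicates per biological replicate, with at least two repeats.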

[4] = target: T1, Acyl-homoserine-lactone synthase (Pseudomonas aeruginosa (strain ATCC 15692 / PAO1 / 1C / PRS 101 / LMG12228)); test: Modulation of Pseudomonas aeruginosa lacZ-fused lasI expressed in Escherichia coli DH5alpha co-expressing pBAD-lasR assessed as 3-oxo-C12-AHL-induced effect at 0.60 mM after 3 hrs by beta-galactosidase assay relative to control; outline: as §1
[5] = target: T1, Acyl-homoserine-lactone synthase (Pseudomonas aeruginosa (strain ATCC 15692 / PAO1 / 1C / PRS 101 / LMG12228)); test: Modulation of Pseudomonas aeruginosa lacZ-fused lasI expressed in Escherichia coli DH5alpha co-expressing pBAD-lasR assessed as 3-oxo-C12-AHL-induced effect at 0.80 mM after 3 hrs by beta-galactosidase assay relative to control; outline: as §1
[6] = target: 3-(3-hydroxydecanoyloxy)decanoate synthase (Pseudomonas aeruginosa (strain ATCC 15692 / PAO1 / 1C / PRS 101 / LMG12228)) (UniProt Q51559); test: Modulation of Pseudomonas aeruginosa lacZ-fused rhlA expressed in Escherichia coli DH5alpha co-expressing Ptac-rhlR assessed as C4-AHL-induced effect at 0.20 mM after 4 hrs by beta-galactosidase assay relative to control
Outline: (§3)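 rhl reporter: E. coli DH5α carrying pECP61.5 (Ptac-rhlR, PrhlA-lacZ) was grown overnight in LB with ampicillin (100 μg/ml) only, then diluted to OD600 0.150. It was induced with 1 mM IPTG, and 2 μM C4-HSL plus compound or DMSO were added at OD600 1.0. Cultures were shaken 4 h at 37 °C. β-Galactosidase activity was read in Miller units as % of the solvent sample. Triplicates per biological replicate, at least two repeats; paired two-tailed t-test.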

[7] = target: 3-(3-hydroxydecanoyloxy)decanoate synthase (Pseudomonas aeruginosa (strain ATCC 15692 / PAO1 / 1C / PRS 101 / LMG12228)) (UniProt Q51559); test: Modulation of Pseudomonas aeruginosa lacZ-fused rhlA expressed in Escherichia coli DH5alpha co-expressing Ptac-rhlR assessed as C4-AHL-induced effect at 0.40 mM after 4 hrs by beta-galactosidase assay relative to control; outline: as §3
[8] = target: 3-(3-hydroxydecanoyloxy)decanoate synthase (Pseudomonas aeruginosa (strain ATCC 15692 / PAO1 / 1C / PRS 101 / LMG12228)) (UniProt Q51559); test: Modulation of Pseudomonas aeruginosa lacZ-fused rhlA expressed in Escherichia coli DH5alpha co-expressing Ptac-rhlR assessed as C4-AHL-induced effect at 0.60 mM after 4 hrs by beta-galactosidase assay relative to control; outline: as §2
[9] = target: T2, Transcriptional activator protein LasR (Pseudomonas aeruginosa (strain ATCC 15692 / PAO1 / 1C / PRS 101 / LMG12228), UniProt P25084); test: Inhibition of Pseudomonas aeruginosa LasR
T2 sequence (P25084 whole entry): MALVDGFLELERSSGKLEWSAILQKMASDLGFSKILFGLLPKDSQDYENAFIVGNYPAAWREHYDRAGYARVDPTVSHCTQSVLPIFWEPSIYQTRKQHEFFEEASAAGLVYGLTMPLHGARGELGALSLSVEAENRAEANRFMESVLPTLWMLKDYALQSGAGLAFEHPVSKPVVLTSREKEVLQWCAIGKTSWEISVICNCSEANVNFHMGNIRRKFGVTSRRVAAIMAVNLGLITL

[10] = target: T1, Acyl-homoserine-lactone synthase (Pseudomonas aeruginosa (strain ATCC 15692 / PAO1 / 1C / PRS 101 / LMG12228)); test: Modulation of Pseudomonas aeruginosa lacZ-fused lasI expressed in Escherichia coli DH5alpha co-expressing pBAD-lasR at 0.002 mM after 3 hrs by beta-galactosidase assay relative to control; outline: as §1
[11] = target: T1, Acyl-homoserine-lactone synthase (Pseudomonas aeruginosa (strain ATCC 15692 / PAO1 / 1C / PRS 101 / LMG12228)); test: Modulation of Pseudomonas aeruginosa lacZ-fused lasI expressed in Escherichia coli DH5alpha co-expressing pBAD-lasR assessed as 3-oxo-C12-AHL-induced effect at 0.29 mM after 3 hrs by beta-galactosidase assay relative to control; outline: as §1
[12] = target: T1, Acyl-homoserine-lactone synthase (Pseudomonas aeruginosa (strain ATCC 15692 / PAO1 / 1C / PRS 101 / LMG12228)); test: Modulation of Pseudomonas aeruginosa lacZ-fused lasI expressed in Escherichia coli DH5alpha co-expressing pBAD-lasR assessed as 3-oxo-C12-AHL-induced effect at 0.58 mM after 3 hrs by beta-galactosidase assay relative to control; outline: as §1
[13] = target: T1, Acyl-homoserine-lactone synthase (Pseudomonas aeruginosa (strain ATCC 15692 / PAO1 / 1C / PRS 101 / LMG12228)); test: Modulation of Pseudomonas aeruginosa lacZ-fused lasI expressed in Escherichia coli DH5alpha co-expressing pBAD-lasR assessed as 3-oxo-C12-AHL-induced effect at 0.87 mM after 3 hrs by beta-galactosidase assay relative to control; outline: as §1
[14] = target: T1, Acyl-homoserine-lactone synthase (Pseudomonas aeruginosa (strain ATCC 15692 / PAO1 / 1C / PRS 101 / LMG12228)); test: Modulation of Pseudomonas aeruginosa lacZ-fused lasI expressed in Escherichia coli DH5alpha co-expressing pBAD-lasR assessed as 3-oxo-C12-AHL-induced effect at 1.16 mM after 3 hrs by beta-galactosidase assay relative to control; outline: as §1
[15] = target: 3-(3-hydroxydecanoyloxy)decanoate synthase (Pseudomonas aeruginosa (strain ATCC 15692 / PAO1 / 1C / PRS 101 / LMG12228)) (UniProt Q51559); test: Modulation of Pseudomonas aeruginosa lacZ-fused rhlA expressed in Escherichia coli DH5alpha co-expressing Ptac-rhlR assessed as C4-AHL-induced effect at 0.29 mM after 4 hrs by beta-galactosidase assay relative to control; outline: as §3
[16] = target: 3-(3-hydroxydecanoyloxy)decanoate synthase (Pseudomonas aeruginosa (strain ATCC 15692 / PAO1 / 1C / PRS 101 / LMG12228)) (UniProt Q51559); test: Modulation of Pseudomonas aeruginosa lacZ-fused rhlA expressed in Escherichia coli DH5alpha co-expressing Ptac-rhlR assessed as C4-AHL-induced effect at 0.58 mM after 4 hrs by beta-galactosidase assay relative to control; outline: as §2
[17] = target: 3-(3-hydroxydecanoyloxy)decanoate synthase (Pseudomonas aeruginosa (strain ATCC 15692 / PAO1 / 1C / PRS 101 / LMG12228)) (UniProt Q51559); test: Modulation of Pseudomonas aeruginosa lacZ-fused rhlA expressed in Escherichia coli DH5alpha co-expressing Ptac-rhlR assessed as C4-AHL-induced effect at 0.87 mM after 4 hrs by beta-galactosidase assay relative to control; outline: as §2
[18] = target: 3-(3-hydroxydecanoyloxy)decanoate synthase (Pseudomonas aeruginosa (strain ATCC 15692 / PAO1 / 1C / PRS 101 / LMG12228)) (UniProt Q51559); test: Modulation of Pseudomonas aeruginosa lacZ-fused rhlA expressed in Escherichia coli DH5alpha co-expressing Ptac-rhlR assessed as C4-AHL-induced effect at 1.16 mM after 4 hrs by beta-galactosidase assay relative to control; outline: as §2

Compound: O=C(Cc1cccc([N+](=O)[O-])c1)N[C@H]1CCOC1=O
IC50 [9]: 610 nM

Compound: CCCSC[C@@H]1CCC(=O)N1
Activity [11]: 90% | Activity [12]: 72% | Activity [13]: 51% | Activity [14]: 43% | Activity [15]: 104% | Activity [16]: 118% | Activity [17]: 104% | Activity [18]: 108%

The next lines start with the values.

Activity [1]: 84% | Activity [2]: 68% | Activity [3]: 116% | Activity [4]: 51% | Activity [5]: 42% | Activity [6]: 94% | Activity [7]: 105% | Activity [8]: 109%
Compound: CCCCCCSC[C@H]1NC(O)[C@H](O)[C@@H]1O (mixture of isomers)

Activity [10]: 100%
Compound: CCCCCCCCCC(=O)CC(=O)N[C@H]1CCOC1=O

IC50 [9]: 40 nM
Compound: CCCCCCCCCCCC(=O)N[C@H]1CCSC1=O
